According to ChEMBL document CHEMBL2396535, “Synthesis and biological evaluation of 18F-labled 2-phenylindole derivatives as PET imaging probes for β-amyloid plaques” (Bioorg Med Chem, 2013):
pKi: −log10 of the molar value. The source made the active and inactive calls. The calls are words filed in the database; no cut-off is given here.

Assays:
[1] = species: Mus musculus; assay: Binding affinity to amyloid beta in wild-type C57BL/6 mouse brain at 185 to 370 kBq after 1 hr by autoradiographic analysis; format: tissue-based; settings: tested as the 18F-labelled form
How it was run: (§1)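 Paraffin-embedded brain sections from male APPswe/PSEN1 transgenic C57BL6 mice (11 months old) and wild-type C57BL6 controls (11 months old) were incubated with [18F] tracer (185–370 kBq) for 1 h at room temperature, washed with 40% EtOH, dried and exposed to an imaging plate for 1 h. Plaques were confirmed on the same sections by thioflavin-S (0.125%) fluorescent staining.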

[2] = species: Mus musculus; assay: Binding affinity to amyloid beta in transgenic C57BL/6 mouse cerebellum harboring APPswe and PSEN1 double mutation at 185 to 370 kBq after 1 hr by thioflavin-S staining-based assay; format: tissue-based; settings: tested as the 18F-labelled form; how it was run: as §1
[3] = species: Mus musculus; assay: Binding affinity to amyloid beta in transgenic C57BL/6 mouse cerebellum harboring APPswe and PSEN1 double mutation at 185 to 370 kBq after 1 hr by autoradiographic analysis; format: tissue-based; settings: tested as the 18F-labelled form; how it was run: as §1
[4] = species: Mus musculus; assay: Binding affinity to amyloid beta in transgenic C57BL/6 mouse cortex harboring APPswe and PSEN1 double mutation at 185 to 370 kBq after 1 hr by thioflavin-S staining-based assay; settings: tested as the 18F-labelled form; how it was run: as §1
[5] = species: Mus musculus; assay: Binding affinity to amyloid beta in transgenic C57BL/6 mouse cortex harboring APPswe and PSEN1 double mutation at 185 to 370 kBq after 1 hr by autoradiographic analysis; settings: tested as the 18F-labelled form; how it was run: as §1
[6] = species: Mus musculus; assay: Binding affinity to amyloid beta in transgenic C57BL/6 mouse hippocampus harboring APPswe and PSEN1 double mutation at 185 to 370 kBq after 1 hr by thioflavin-S staining-based assay; format: tissue-based; settings: tested as the 18F-labelled form; how it was run: as §1
[7] = species: Mus musculus; assay: Binding affinity to amyloid beta in transgenic C57BL/6 mouse hippocampus harboring APPswe and PSEN1 double mutation at 185 to 370 kBq after 1 hr by autoradiographic analysis; format: tissue-based; settings: tested as the 18F-labelled form; how it was run: as §1
[8] = biological target: Amyloid-beta precursor protein (Homo sapiens, UniProt P05067); assay: Displacement of [125I]IMPY from amyloid beta (1 to 42) (unknown origin) after 3 hrs by gamma counting analysis
Sequence of Amyloid-beta precursor protein (P05067 whole entry): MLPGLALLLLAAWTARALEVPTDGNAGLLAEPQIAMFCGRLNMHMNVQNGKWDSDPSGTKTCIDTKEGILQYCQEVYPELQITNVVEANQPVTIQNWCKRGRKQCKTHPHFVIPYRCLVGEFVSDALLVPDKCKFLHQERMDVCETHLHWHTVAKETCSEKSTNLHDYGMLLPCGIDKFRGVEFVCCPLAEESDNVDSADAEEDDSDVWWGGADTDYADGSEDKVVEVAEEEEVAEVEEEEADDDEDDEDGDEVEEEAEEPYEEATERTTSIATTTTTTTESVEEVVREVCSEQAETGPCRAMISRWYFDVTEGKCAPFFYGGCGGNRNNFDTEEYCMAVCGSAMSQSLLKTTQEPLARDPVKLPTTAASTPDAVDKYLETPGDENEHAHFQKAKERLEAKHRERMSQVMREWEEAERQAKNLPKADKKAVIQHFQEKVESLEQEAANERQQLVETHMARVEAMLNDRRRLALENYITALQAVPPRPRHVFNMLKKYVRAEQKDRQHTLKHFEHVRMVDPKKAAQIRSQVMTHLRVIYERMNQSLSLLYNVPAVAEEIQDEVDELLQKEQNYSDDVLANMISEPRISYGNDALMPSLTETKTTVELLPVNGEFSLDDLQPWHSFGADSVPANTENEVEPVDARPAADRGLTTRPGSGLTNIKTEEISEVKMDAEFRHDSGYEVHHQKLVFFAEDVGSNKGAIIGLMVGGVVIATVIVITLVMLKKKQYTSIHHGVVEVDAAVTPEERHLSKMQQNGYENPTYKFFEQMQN
How it was run: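 Test compound ranged over 10^-4 to 10^-8.5 in ethanol, in 0.05% BSA, 1 mL total. Incubation was 3 h at room temperature, then GF/B filtration and gamma counting. IC50 came from three independent experiments, and Ki was derived by Cheng–Prusoff.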

CN(CCF)c1ccc(-c2cc3ccccc3[nH]2)cc1
Activity [1]: inactive
Activity [2]: Active
Activity [3]: Active
Activity [4]: Active
Activity [5]: Active
Activity [6]: Active
Activity [7]: Active
pKi [8]: 7.55
